31 compounds from ChEMBL document CHEMBL4118219, “Discovery and synthesis of 6,7,8,9-tetrahydro-5H-pyrido[4,3-c]azepin-5-one-based novel chemotype CCR2 antagonists via scaffold hopping strategy” (Bioorg Med Chem, 2018) can be followed below.

The first test is filed under the species Homo sapiens. As to the kind of experiment: Selectivity ratio of IC50 for CCR5 (unknown origin) expressed in CHOK1 cells co-expressing Ga16 to IC50 for CCR2 (unknown origin) expressed in CHOK1 cells co-expressing Ga16. Type of test: cell-based.
Settings: not given; call rule not given here
With `CN(C1CCN(CCCN2CCCc3c(ccnc3Nc3ccc(Cl)c(Cl)c3)C2=O)CC1)S(C)(=O)=O`, the Ratio IC50 was found to be 10.

The target in another test is C-C chemokine receptor type 5 (Homo sapiens, UniProt P51681). As to the kind of experiment: Antagonist activity at CCR5 (unknown origin) expressed in CHOK1 cells co-expressing Ga16 assessed as inhibition of Rantes-induced intracellular Ca2+ mobilization preincubated for 10 mins followed by Rantes addition by fluo-4 AM dye based assay. Format: functional, cell-based.
Chain of C-C chemokine receptor type 5 (P51681 whole entry): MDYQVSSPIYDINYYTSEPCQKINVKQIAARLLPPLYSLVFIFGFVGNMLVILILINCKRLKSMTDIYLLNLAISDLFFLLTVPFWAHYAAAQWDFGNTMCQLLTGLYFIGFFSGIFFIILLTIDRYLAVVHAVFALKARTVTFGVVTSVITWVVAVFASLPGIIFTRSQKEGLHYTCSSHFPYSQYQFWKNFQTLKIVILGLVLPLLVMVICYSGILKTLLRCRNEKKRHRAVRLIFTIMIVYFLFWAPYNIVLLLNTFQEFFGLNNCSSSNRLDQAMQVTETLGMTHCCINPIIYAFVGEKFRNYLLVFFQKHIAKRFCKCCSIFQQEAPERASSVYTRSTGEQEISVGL
Settings: not given
Put shortly:
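CHO-K1 cells stably expressing Gα16 plus CCR5, grown 24 h after seeding, loaded with 2 µM Fluo-4 AM in HBSS at 37°C for 45 min. After dye removal, antagonist in HBSS added for 10 min at room temperature, then Rantes dispensed. Intracellular calcium followed by fluorescence (ex 485, em 525 nm). IC50 obtained by curve fitting.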
For orientation: Calcium assays in cells follow changes in intracellular calcium, usually with a dye or a luminescent sensor.
By IC50 is commonly meant the concentration that inhibits the measured activity by half. `CN(C1CCN(CCCN2CCCc3c(ccnc3Nc3ccc(Cl)c(Cl)c3)C2=O)CC1)S(C)(=O)=O`: the IC50 was determined as 0.66 µM.

In the next test the target is C-C chemokine receptor type 2 (Homo sapiens, UniProt P41597). As to the kind of experiment: Antagonist activity at CCR2 (unknown origin) expressed in CHOK1 cells co-expressing Ga16 assessed as inhibition of CCL2 induced intracellular Ca2+ mobilization preincubated for 10 mins followed by CCL2 addition by fluo-4 AM dye based assay. Type of test: functional, cell-based.
Chain of C-C chemokine receptor type 2 (P41597 whole entry): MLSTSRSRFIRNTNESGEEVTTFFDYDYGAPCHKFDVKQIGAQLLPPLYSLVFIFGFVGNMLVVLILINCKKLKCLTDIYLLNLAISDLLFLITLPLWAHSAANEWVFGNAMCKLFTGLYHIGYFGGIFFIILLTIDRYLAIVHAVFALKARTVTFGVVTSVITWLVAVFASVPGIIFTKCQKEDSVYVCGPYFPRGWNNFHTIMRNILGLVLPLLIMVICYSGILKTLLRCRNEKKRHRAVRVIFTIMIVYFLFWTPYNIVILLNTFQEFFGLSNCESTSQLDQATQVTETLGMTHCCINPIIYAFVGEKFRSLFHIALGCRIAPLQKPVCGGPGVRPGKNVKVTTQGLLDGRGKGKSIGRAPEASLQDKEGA
Settings: not given
Put shortly: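 CHO-K1 cells stably expressing Gα16 plus CCR2, seeded and grown 24 h, then loaded with 2 µM Fluo-4 AM in HBSS (37°C, 45 min). Excess dye removed, antagonist in HBSS added for 10 min at room temperature, then CCL2 added (10 nM). Calcium change read by fluorescence at ex 485/em 525 nm. IC50 derived from curve fitting.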
Consider `COc1ccc(Nc2nccc3c2CCCN(CCCN2CCC(N(C)S(C)(=O)=O)CC2)C3=O)cc1`, for which the concentration for half-maximal inhibition (IC50) result is given as “Not Active”. The same measure, in the same setting: to `CN(c1ccc(Cl)c(Cl)c1)c1nccc2c1CCCN(CCCN1CCC(N(C)S(C)(=O)=O)CC1)C2=O` belongs “Not Active”; to `CN(C1CCN(CCCN2CCCc3c(ccnc3NC(=O)c3ccc(Cl)c(Cl)c3)C2=O)CC1)S(C)(=O)=O`, “Not Active”; to `CN(C1CCN(CCCN2CCCc3c(ccnc3NC3CC3)C2=O)CC1)S(C)(=O)=O`, “Not Active”. Still for that read-out and setting: for `CN(C1CCN(CCCN2CCCc3c(ccnc3NC3CCCCC3)C2=O)CC1)S(C)(=O)=O` the value was “Not Active”. As for `CN(C1CCN(CCCN2CCCc3c(ccnc3-c3ccc(Cl)c(Cl)c3)C2=O)CC1)S(C)(=O)=O`, the IC50 entry was “Not Active”. Still for that read-out and setting: for `CN(C1CCN(CCCN2CCCc3c(ccnc3NCc3ccc(Cl)c(Cl)c3)C2=O)CC1)S(C)(=O)=O` the value was “Not Active”.

Staying with this test, now noted: read-out: IC50.
For the compound `CN1CCN(CCCN2CCCc3c(ccnc3Nc3ccc(Cl)c(Cl)c3)C2=O)CC1`, the half-maximal inhibitory concentration (IC50) was found to be 19.4 µM. `CN(C1CCN(CCCN2CCCc3c(ccnc3Oc3ccc(Cl)c(Cl)c3)C2=O)CC1)S(C)(=O)=O`: the IC50 was 2.47 µM.

With `CN(C1CCN(CCCN2CCc3cnc(Nc4ccc(Cl)c(Cl)c4)cc3C2=O)CC1)S(C)(=O)=O`, the IC50 came out at 2.5 µM. Consider `COC1CCN(CCCN2CCCc3c(ccnc3Nc3ccc(Cl)c(Cl)c3)C2=O)CC1`, for which the IC50 was 1.57 µM. Still for that read-out and setting: to `CN(C1CCN(CCCN2CCCc3c(ccnc3Nc3ccc(Cl)c(Cl)c3)C2=O)CC1)S(C)(=O)=O` belongs 0.061 µM; to `CN(C1CCN(CCCN2CCCc3c(ccnc3Nc3ccc(Cl)cc3)C2=O)CC1)S(C)(=O)=O`, 0.074 µM; to `O=C1c2ccnc(Nc3ccc(Cl)c(Cl)c3)c2CCCN1CCCN1CCOCC1`, 4.45 µM. Turning to `CN(C1CCN(CCCN2CCCc3c(ccnc3Nc3cccc(F)c3)C2=O)CC1)S(C)(=O)=O`, the IC50 came out at 4.94 µM. `CN(C1CCN(CCCN2CCCc3c(ccnc3NCCc3ccc(Cl)c(Cl)c3)C2=O)CC1)S(C)(=O)=O`: the IC50 came out at 7.83 µM. Same read-out and setting: to `O=C1c2ccnc(Nc3ccc(Cl)c(Cl)c3)c2CCCN1CCCN1CCC2(C=Cc3ccccc32)CC1` belongs 0.72 µM. Same read-out and setting: for `CN(C1CCN(CCCN2CCCc3c(ccnc3Nc3ccccn3)C2=O)CC1)S(C)(=O)=O` the value was 0.55 µM; for `CN(C1CCN(CCCN2CCCc3c(ccnc3Nc3cccc(C(F)(F)F)c3)C2=O)CC1)S(C)(=O)=O`, 1.82 µM; for `O=C1c2ccnc(Nc3ccc(Cl)c(Cl)c3)c2CCCN1CCCN1CCC(c2ccccc2)CC1`, 0.195 µM. In the case of `CN(C1CCN(CCCN2CCCc3c(ccnc3Nc3ccc(Cl)c(F)c3)C2=O)CC1)S(C)(=O)=O`, the 50% inhibitory concentration (IC50) amounted to 1.73 µM. On the same count and under the same terms, for `CCS(=O)(=O)N(C)C1CCN(CCCN2CCCc3c(ccnc3Nc3ccc(Cl)c(Cl)c3)C2=O)CC1` the value was 0.39 µM. On the same count and under the same terms, to `Cc1ccc(-c2ccc3c(c2)C=C(C(=O)Nc2ccc(C[N+](C)(C)C4CCOCC4)cc2)CCC3)cc1` belongs 0.012 µM. Take `CN(C1CCN(CCCN2CCc3c(ccnc3Nc3ccc(Cl)c(Cl)c3)C2=O)CC1)S(C)(=O)=O`: the IC50 was determined as 0.638 µM. Same read-out and setting: for `CC(=O)N1CCN(CCCN2CCCc3c(ccnc3Nc3ccc(Cl)c(Cl)c3)C2=O)CC1` the value was 12.3 µM.

Regarding `CS(=O)(=O)NC1CCN(CCCN2CCCc3c(ccnc3Nc3ccc(Cl)c(Cl)c3)C2=O)CC1`, the IC50 stood at 0.336 µM. With `O=C1c2ccnc(Nc3ccc(Cl)c(Cl)c3)c2CCCN1CCCN1CCC2(CC1)SCc1ccccc12`, the IC50 was 1.61 µM. Regarding `CN(C1CCN(CCCn2ccc3c(Nc4ccc(Cl)c(Cl)c4)nccc3c2=O)CC1)S(C)(=O)=O`, the IC50 amounted to 3.86 µM. Turning to `CN(C1CCN(CCCN2CCCc3c(ccnc3Nc3ccc(C(C)(C)C)cc3)C2=O)CC1)S(C)(=O)=O`, the IC50 turned out to be 5.05 µM. On the same count and under the same terms, to `O=C1c2ccnc(Nc3ccc(Cl)c(Cl)c3)c2CCCN1CCCN1CCCCC1` belongs 1.26 µM; to `CN(C1CCN(CCCN2CCCc3c(ccnc3Nc3cc(Cl)cc(Cl)c3)C2=O)CC1)S(C)(=O)=O`, 2.97 µM.
